Sampled rows, rich in hits. Any-hit rate of the full collection: about 2.8%.
MC4R antag cAMP: MC4R antagonists of cAMP signaling, primary screen, cell-based, TR-FRET, antagonist arm of biased-ligand search. Melanocortin receptor 4 (Homo sapiens), P32245. MC4R-expressing cells, MTII-stimulated cAMP, LANCE TR-FRET. 0.48% of 360,000 active. inhibition, % at 6.5 µM;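 active means inhibition above its plate's cutoff, the mean of tested wells on that plate plus 3 SD, cut at about 29% in these data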
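system = U2OS cells with stable human MC4R expression | also added = Melanotan II challenge after compound preincubation | dosing = one concentration, 6.5 µM nominal | incubation = compound 30 min, challenge 1 h, detection 1 h | measured by = TR-FRET with Eu-cAMP and labeled anti-cAMP, 671 nm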
MC4R ag barr: MC4R agonists recruiting beta-arrestin, primary screen, cell-based, luminescence, agonist arm of biased-ligand search. Melanocortin receptor 4 (Homo sapiens), P32245. AID 540308, 2011. activation, % at 8.9 µM. U2OS MC4R beta-arrestin complementation; percent of melanotan II response, DMSO zero. 0.98% of 360,000 active;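 active means activation above a per-plate cutoff, the mean activation of sample wells on that plate plus 3 SD, cut at about 8% in these data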
m5-HT2A agonist: mouse Htr2a agonists via beta-arrestin recruitment, primary screen, cell-based, luminescence; CHO-K1 mHTR2A beta-arrestin complementation; percent of 30 µM serotonin response; activation, % at 7.6 µM; 0.66% of 360,000 active;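 active means activation above a run cutoff, the mean activation of all tested compounds plus 3 SD, cut at about 14% in these data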
Target sequence (P35363 whole entry, looked up): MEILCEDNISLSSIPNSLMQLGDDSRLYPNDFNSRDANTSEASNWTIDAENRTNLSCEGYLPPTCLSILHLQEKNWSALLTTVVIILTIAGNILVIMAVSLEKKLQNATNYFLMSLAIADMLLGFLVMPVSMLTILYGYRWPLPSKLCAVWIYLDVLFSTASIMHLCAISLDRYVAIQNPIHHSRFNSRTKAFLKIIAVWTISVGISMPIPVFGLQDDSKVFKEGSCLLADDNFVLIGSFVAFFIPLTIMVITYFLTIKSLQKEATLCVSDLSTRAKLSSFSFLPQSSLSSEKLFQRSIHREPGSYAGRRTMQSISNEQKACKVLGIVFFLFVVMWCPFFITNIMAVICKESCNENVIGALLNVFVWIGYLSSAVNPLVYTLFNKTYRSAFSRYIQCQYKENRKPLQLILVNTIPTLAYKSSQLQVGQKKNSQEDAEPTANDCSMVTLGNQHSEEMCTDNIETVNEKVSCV
EBI2 antag: EBI2 receptor antagonists, beta-arrestin recruitment, primary screen, cell-based, luminescence, 7a,25-OHC stimulation, uHTS. inhibition, % at 5 µM. 0.81% of 360,000 active. G-protein coupled receptor 183 (Homo sapiens), P32249. 7a,25-OHC stimulated. AID 651636, 2012; in the data active means inhibition above about 38%;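 further: enzyme fragment complementation signal reports receptor beta-arrestin coupling in cells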
EBI2 conf: EBI2 antagonist hit retest, beta-arrestin, confirmation, cell-based, single concentration, luminescence, 7a,25-OHC stimulation | shares compounds with EBI2 antag | 7a,25-OHC antagonism | inhibition, % at 5 µM | 29% of 2,400 active | AID 651997, 2013;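 active means inhibition of at least 50%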
EBI2 agonist: EBI2 agonist activity of antagonist hits, confirmation, counter-screen for EBI2 antagonist project, cell-based, single concentration, agonist mode, luminescence; shares compounds with EBI2 antag; EBI2-expressing cells, 60 min; 0% vehicle, 100% 7α,25-dihydroxycholesterol control; activation, % at 5 µM; 2,400 tested, under 10 active; AID 652000, 2013;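 active means activation of at least 50%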
bGal cs: E. coli beta-galactosidase enzyme inhibition, confirmation, counter-screen for EBI2 antagonist project, biochemical, luminescence, single concentration. shares compounds with EBI2 antag. purified beta-galactosidase, luminescent Galacton Star, 15 min. inhibition, % at 5 µM. 1% of 2,400 active. AID 652176, 2013;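 active means replicate-average signal at least 3 plate SD below neutral wells, shown as high inhibition, flagging enzyme-inhibiting false positives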;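 further: higher means stronger loss of beta-gal luminescence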
Each line names hits and unclear results; the compound was inactive in the other large screens (follow-up assays come after a bar, where shown).

Cc1cccc(OCC(=O)Nc2ccccc2N2CCN(C)CC2)c1	none
CCN(Cc1cc(=O)n2ccsc2n1)Cc1nc2ccccc2c(=O)[nH]1	none
CCOC(=O)Cn1c(-c2nonc2NC(=O)c2ccccc2F)nc2ccccc21	EBI2 antag 55 | EBI2 conf inactive | EBI2 agonist inactive | bGal cs inactive
O=C(O)c1ccccc1C(=O)N1CCc2c([nH]c3ccccc23)C1C(F)(F)F (configuration not stated)	none
CCO[C@H]1OC(C(=O)N2CCN(C)CC2)=C[C@@H](c2ccc(Br)cc2)[C@@H]1CCCO	none
CC1COC(=C2C(=O)OCC2C)C1 (configuration not stated)	none
O=C(CSc1nnc(COc2ccccc2)o1)N1CCOCC1	none
O=C(c1ccc(Cl)cc1)c1c[nH]c(C(=O)C(Cl)(Cl)Cl)c1	EBI2 antag 42 | EBI2 conf inactive | EBI2 agonist inactive | bGal cs inactive
CC(C)CCNc1nnnc2c1sc1nc(N3CCOCC3)c3c(c12)CC(C)(C)SC3	EBI2 antag 52 | EBI2 conf inactive | EBI2 agonist inactive | bGal cs inactive
Cc1onc(-c2ccccc2)c1C(=O)OCC(=O)N(C)c1ccccc1	none
COc1cc(/C=N/NC(=O)COc2ccc([N+](=O)[O-])cc2)ccc1OCC(=O)N1CCOCC1	none
COc1ccc(-n2c(Cc3cccn3C)nnc2SCC(=O)Nc2ccccc2C)cc1	EBI2 antag 55 | EBI2 conf inactive | EBI2 agonist inactive | bGal cs inactive
O=C(COC(=O)COc1ccccc1)NC1CCCC1	none
CCCCCOc1ccc(C2C(C(C)=O)=C(C)Nc3ncnn32)cc1OC (configuration not stated)	none
CC(=O)Nc1cc(-c2cccc(C(=O)NCCN(C)C)c2)cn2c(-c3ccc(C(C)=O)cc3)cnc12	none
Cc1cccc(Oc2ncc(-c3ccc(Cl)cc3)cn2)c1C	EBI2 antag 52 | EBI2 conf inactive | EBI2 agonist inactive | bGal cs inactive
Fc1ccc(Nc2ccc(-c3ccc(F)cc3)nn2)cc1	EBI2 antag 60 | EBI2 conf inactive | EBI2 agonist inactive | bGal cs inactive
Cc1ccc(C)c(OCCC(=O)N2CCN(S(=O)(=O)c3cc(C)ccc3C)CC2)c1	EBI2 antag 66 | EBI2 conf inactive | EBI2 agonist inactive | bGal cs inactive
Cc1ccc(S(=O)(=O)/N=C(/c2ccc(F)cc2)N(C)C)cc1	none
C=CCN1C(=O)/C(=C/c2ccccc2)S/C1=N/c1nccs1	EBI2 antag 57 | EBI2 conf inactive | EBI2 agonist inactive | bGal cs inactive
Nc1c(Cl)cc(C2=NCCn3nc4cc(C(F)(F)F)ccc4c32)cc1Cl	EBI2 antag 49 | EBI2 conf inactive | EBI2 agonist inactive | bGal cs inactive
Cc1cccc(N(C(=O)c2snc(C(N)=O)c2N)C(C(=O)NC2CCCC2)c2ccc(C)o2)c1 (configuration not stated)	EBI2 antag 51.1 | EBI2 conf 56.3 | EBI2 agonist inactive | bGal cs inactive
COc1ccc(N(C(=O)c2snc(C(N)=O)c2N)C(C(=O)NC2CCCC2)c2ccc(F)cc2)c(OC)c1 (configuration not stated)	none
O=[N+]([O-])c1cc(-c2cnc3ccccc3n2)ccc1Oc1ccc(Br)cc1	EBI2 antag 46 | EBI2 conf inactive | EBI2 agonist inactive | bGal cs inactive
C#CCN(C[C@@H]1[C@@H](OC(=O)NCCCCCC)[C@@H](OC(=O)NCCCCCC)Cn2c(=O)ccc(=O)n21)S(=O)(=O)c1ccc(C)cc1	none
CS(=O)(=O)N(CC(=O)N1CCN(c2ccccc2F)CC1)c1cc(C(F)(F)F)ccc1Cl	EBI2 antag 65 | EBI2 conf inactive | EBI2 agonist inactive | bGal cs inactive
CC(NC(=O)Nc1ccc(Cl)cc1)C1CCCO1 (configuration not stated)	none
O=C(CSc1ccc2c(c1)OCCO2)NCCc1ccc(Cl)cc1Cl	EBI2 antag 62.8 | EBI2 conf inactive | EBI2 agonist inactive | bGal cs inactive
CCOc1ccc(S(=O)(=O)c2c(C(=O)c3ccccc3)cnc3cc4c(cc23)OCCO4)cc1	EBI2 antag 52 | EBI2 conf inactive | EBI2 agonist inactive | bGal cs inactive
CCOC(=O)N1CCN(C(=S)NC(=O)/C=C/c2ccc(C)cc2)CC1	EBI2 antag 83.3 | EBI2 conf inactive | EBI2 agonist inactive | bGal cs inactive
Cc1cc(C)c(S(=O)(=O)N2CCN(C(=O)CCOc3ccccc3C)CC2)c(C)c1	EBI2 antag 81 | EBI2 conf inactive | EBI2 agonist inactive | bGal cs inactive
O=C(COc1ccc(Cl)cc1)NCCSCc1cccc(Cl)c1	EBI2 antag 66 | EBI2 conf inactive | EBI2 agonist inactive | bGal cs inactive
O=C(O)/C=C/C(=O)N1CCN(Cc2ccc3c(c2)OCO3)CC1	none
Cc1cc(C)n(-c2nnc(NC(C)(C)C)nn2)n1	none
O=C(N[C@@H](Cc1ccccc1)C(=O)NCCc1c[nH]c2ccccc12)c1ccco1	EBI2 antag 57 | EBI2 conf inactive | EBI2 agonist inactive | bGal cs inactive
COc1ccc(OC)c(-c2csc(NC(=O)Cc3ccccc3)n2)c1	none
O=C(NCC(F)(F)F)c1cc2c(c(-c3cccc(-c4ccccc4F)c3)n1)[C@@H](CCO)N(C(=O)CC1CC1)C2	none (no result: MC4R antag cAMP, MC4R ag barr)
COc1ccc(N2CCN(C(=O)COc3ccc(Cl)cc3Cl)CC2)cc1	EBI2 antag 51 | EBI2 conf inactive | EBI2 agonist inactive | bGal cs inactive
CCCc1cc(C(=O)Cc2ccc(C(=O)OCC)o2)c(O)cc1O	none
O=C(CSc1nnc(-c2ccncc2)n1Cc1ccccc1)NCCc1ccccc1	EBI2 antag 53 | EBI2 conf inactive | EBI2 agonist inactive | bGal cs inactive
COC(=O)c1cccc(NC(=O)CCN2C(=O)NC(C)(C)C2=O)c1	none
Cc1ccc(N2CC(C(=O)Nc3ccc(S(=O)(=O)NCC4CCCO4)cc3)CC2=O)cc1 (configuration not stated)	EBI2 antag 51 | EBI2 conf inactive | EBI2 agonist inactive | bGal cs inactive
NC(=O)c1ccc(NC(=O)COc2cccc3c2CCNC3=O)cc1	none

Source: PubChem BioAssay (several laboratories)
